Measured values reported in the RNAGym collection of RNA variant scans (doi:10.1126/science.aae0568).
Variants at the floor of the assay were thinned out.

B1: tRNA (parent)
chain: GUUCCGUUGGCGUAAUGGUAACGCGUCUCCCUCCUAAGGAGAAGACUGCGGGUUCGAGUCCCGUACGGAACG

Variants of: B1
Experiment: yeast fitness relative to wild type (ratio to wild type); higher = fitter; tRNA-Arg(CCU), competitive growth, 37 C, YPD
Outline: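 Variants of the tRNA-Arg(CCU) gene, chemically synthesised with a 3% per-site mutation rate at 69 sites, were placed at the native genomic locus in Saccharomyces cerevisiae. The pooled strains were competed in YPD at 37°C for 24 hours in six parallel replicates. Gene amplicons from the start population and from each end population were read by 100-nucleotide paired-end sequencing. Darwinian fitness relative to wild type came from changes in genotype frequencies; genotypes needed ≥ 100 starting reads, and estimates < 0.5 were set to 0.5.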

Variant | yeast fitness
GUUCCGUUGGCGUAAUGGCAACGGGUCUCCCUCCUAAGCAGAAGACUGCGGGUUCGAGUCCCGUACGGAACG | ≤ 0.5
GUUCCGUUGGGGUAUUGGUAACGCGUCUCCCUCAUAAGGAGCAGACUACGGGUUCGAGUCCCGUACGGAACG | 0.619
GUUCUGUUGGCGUAAUGGUAACGCGUCUCCUUUGUAAGGCGAAGACUGCGGGUUCGAGUCCCAUACGGAACG | ≤ 0.5
GUUCCGUUGGCGUAAUGGUAACGCGUCUCACUCCUAAGGAGAAGACUGCGGGUACGAGUCCCGUACGGCACG | 0.539
GUUCCGUUGGUGUGAUGGUAACGGGUUUCCCUCCUAAGGAACAGACUGCGGGUUCGAGUCCCGUACGGAACG | ≤ 0.5
GUUCCGUUGGCGUAAUGGUAGCGCGUCUCGCUCCUAAGGAGAAGACUGCGGGUGCGAGUCCCGUGCGUACCG | ≤ 0.5
GUUCCGUUGGCGUAAUCGUAACGCGUCUCCCUCCUAAGGAGAUGACUGCGGGUUCAAGUCCCGUACGGAUCG | ≤ 0.5
GUUCCGUUGGUGUAACGGUAACGCGUCUCCCUCCUAAGGAGAAGACUGCGGGUUCGACUCCCGUACGGAACG | 0.653
GCUCCGUCGGCGUAAUGGUAACGCGUCUCCCUCAUAAGGAGCAGACUGAGGGUUCGAGUCCCGUACGGAACG | ≤ 0.5
GUUACGUUGGCGUAAUAGUAACGCGUCUCCCUCCUAAGGAGAAGACUGCGAGUUCGAGUGCCGUACGGAUCG | ≤ 0.5
GUACCGUUGGCGUAAUGGUAACGGGUCUCCCUCCUAAGGAGAAGACUGCGGGUUCGAGUCCCGUACGGAACG | 0.645
GUUCCGUUGGCGUAAUGGUAACACGUCUCCCUCCUAAGGAGAAGACUGCGGGUUCGAGUCCCGUACAGAACG | 0.841
GUUCAGUUGGCAUAAUGGUAACGCGUCUCCCUCCGAAGGAGAAGACUGCGGGUUCGAGUCCCGUACGGCACG | ≤ 0.5
GUUCCGUUGGCGUAAUGGUGACGCGUCUCCCUCCUAAGGCGAAGACUGCGGGUUCGAGUCCCGUACGGGACG | 0.625
GUUCUGUUGGCGUAAUGGUAACGCGACUCCCUCCUAAGGAGAAGACUGCGGGUUCGAGUCCCGUACGGCACG | 0.78
GUUCCGUUGGCAUGAUGGUAACGGGUCUCCCUCCUAAGGUGAAGAAUGCGGCUUCGAGUCCCGUACGGAACG | ≤ 0.5
GUACCGUUGGCCCAAUGGUAACGCGUCUCCCUCCUAAGGAGAAGACUGCGGGUUCGAGUCCCGUACGGCACG | 0.732
GUUCCGUUCGCGUACUGGUAACGCGUCUCCCUCCCAAGGAGAAGACUGCGGGUUCGAGACCCAUACGGAACG | ≤ 0.5
GUUCCGUUGACGUGAUGGUAACGCGUCUCCCUCCUAAGGAGAAGAAUGCGGGUUCGGGUCCCGUACGGAACG | ≤ 0.5
GUUCCGUUGGCGUAAUGGUAACGCGUCUCCCUCCUAAGGUGAAGACUGCGGGUUCGCGUCCCGUACAGUACG | ≤ 0.5
GUUCCGUUAGCGUAAUGGUAACGCGUCACCCUCCUAAGGAGAAGACUGCGGGUUCGAGUGCCGUACGGAACG | ≤ 0.5
GUUCCGUUGGCGUAAUGGUAACGCGUCUCCCUCCUAAGGAGAAGACUGAGGGUCCGAGUCCCGUACGGAACG | 0.674
GUUCCGUUGGCGUAAUGGUAACGCGUCUCCCUCCUACGCAGAAGACUGCCGGUUCGAGUCCCGUACGGAACG | ≤ 0.5
GUUCCGUUGGCGUAAUGGUAACGGGUCUCCCUCCUACGGAGAAGACUGCGGGUUCGAGCCCUGUACGUAACG | ≤ 0.5
GUUCCGUUGGCGUAAUGAUUACGCGUGUCCCUCCUAAGGAGAAGACAGCGGGUUCGAGUCCCGUACGGAACG | ≤ 0.5

Variant | yeast fitness
GUUCCGUCGGCGUAAGGGUAACGCAUCUCCCUCCUAAGGAGAAGACUGCGGGUUCGAGUCCCGUACGGAGCG | ≤ 0.5
GUUCCGUUGGCGUAAUGGUGACGCGUCUCCCUCCUAAGGGGAAGACUGUGGGUUCGAAUCCCGUACGGAACG | ≤ 0.5
GCUCCGUUGGCGUAGUGGAUACGCGUCUCCCUCCUAUGGAGAAGGCGGCGGGUUCGAGUCGCGUACGGAACG | 0.676
GUUCUGUUGGCGUAAUGGUAACGCGUCUCCCUCCUAAGGAGAUGACUGUGGGUUCGAGUCGCGUACGGAACG | 0.532
GUCCCGUCGGAGUAAUGGUAACGCGUCUCCCGCCUAAGGAGAAGACUGCGGGUUCGAGUCAAGUACGGAACG | ≤ 0.5
GUUCCGUUGGCGUAAUGGUAACGCGCCUAACUCCUAAGGAGAAGUCUGCGGGUUCGAGUCCCGUACGGAACG | 0.582
GUUCCGUUGGCGUAAUGGAAACGCGUCUCCCUCCUAAGGAGAAGACUGCAGGUUCGCGUCCCGUACGGAACG | 0.516
GUUCCGUUGGCGUAAUGGCAACGCGUCUCCCUCCUAAGGAGAAGACUGCGGGUUCGAGUCCCGUACCGAACG | 0.931
GUACCGUUGGCGUAAUGGUCGCGCGUCUCCCUCCUAAGGAGAAGACUGCGGGUUCGAGUCACGUACGGAACG | 0.514
GUUCCGUUGGCGUAAUGCUAACGCGUCUCUCUCCUAAGGAGAAGACUGCGGGUUCGAGUCCCGAACGGAACG | ≤ 0.5
GUGCCGUUGGCGUAAUCGUAACGCGUCUCCCUCCUAAGGAGAAGACUGCGGGUUCGAGUCCUGUACGGAACG | ≤ 0.5
GUUCUGUUGGCGUAAUGGUAACGCGUCUCCCUGGUAAGGAGAAGAUUGCGGGUUCGAGUCCCGUACGGAACG | ≤ 0.5
GUUCCGUUGGCGUAAUGGUAACGAGUCUUCCUCCUAAGGAGAAGACUGCGGGUUCGAGUCUCGUAGGGAACG | 0.544
GUUCUGGUGGCGUAAUGGUAACGCGUCUCACUCCUAAGGAGAAGACUGCGGGUUCGAGUCCCGUACGGAACG | 0.93
GUUCCGUUGGCGUAAUCGUAACGCGUCUCCCUCCCAGGGAGAAGACUGCGCGUUCGAGUCCCGUACGGAACG | ≤ 0.5
GUUCCGUUGGCGUAAGGGUAACGGGUCUCCCUCCUAAGGAGAAGACUGCGGGUUCGAGACCCGUACGGAACG | ≤ 0.5
GUUCCGUUGGCGUAAUGGUAACGCGUCUCCCUCCUAAGGAGAAGACUGCGGGUUCGAGACCCGAACGGAACG | 0.73
GUUCCGCUGGCGUAAUGGUAACGCGUCUCCCUCCUCAGGAGAAGACUGCGGGUUCGUGUCACGUAGGGAACG | 0.537
GUUCCGUUGGCGUAAUGGUAACGCGUCUCCCUCCUAAGGAAAAGACUGCGGGUUCGAGUCCCGUGCGGAACG | 0.934
GUUCCGUUGGCGUAAUGGAAACGCGUCUCCCUCGUAAGGAGAAGACUGCGGAUUCGAGUCCCGUACGGAACG | ≤ 0.5
GUUCCGUUGGCGUAAUGGUAACGCGUCUCCCUCCUAUGGAGGAGUCUGCGGGUUCGAGUCCCGUAUGGAACG | ≤ 0.5
GCUCCGUUGCCGUUAUGGUAACGCGUCUCCCUCCUAACGAGAAGACUGCGGGUUCGAGUCCCGUACGGAACG | ≤ 0.5
GUUCCGUUGGCGUAAUGGUAACGCGUCUCCCUCCUAACGAGAAGACUGUGGGUUCGAGUCCUGUACGGUACG | 0.819
GUUCGGUUGGAGUAAUGGUUACGCGUCUACCUCCUACGGAGAAGACUGCGGGUUCGAGUCCCGUACGGAACG | ≤ 0.5
GUUCCGUUGGGGUUAUGGUAUCGCGUCUCCCUCCUAAGGAGAAGACUGCGGGUUCGAGUCCCGUACGGUACG | ≤ 0.5

Variant | yeast fitness
GUUCCGUUGGCGUACUGGUAACGUGUCUCCCUCCUAAGGAGAAGGCUGCGGAUUCGAGUCCCGUACGGAACG | ≤ 0.5
GUCCCGUUGGCGUAAUGGUAACGCGUCUCCCUCCUAAGGUGAAGACUGCGGGUUCGAGUCCCAUGCGGAACG | 0.549
GUUCCGUUGGCGUAAUGGUAACGCGUCUCCCUCCUAAGGAGAGGACUGCAGGUUCGAGUCCCGUACGGAACG | 0.864
GUUCCCUUGGCAUAAUGGUAACGCGUCUCCCUCCUAAGGAGAAGACAGCGCGUUCGAGUCCCGUGCGGAACG | ≤ 0.5
GUCCCGUUGGCGAAAUGGUAACGCGUCUCCCUCCUAAGGAGAAGCCUACGGGUUCGAGUCCCGUACGGAACG | 0.604
GUUCCGUUGGCGUAAUGGUAACGCGUCCCCCUCCUAAGGAGAAGACAGCGGGUUCGAGUCGCGUACCGAACG | ≤ 0.5
GUUCCGUUGGUGUAAUGGUAACGCGUCUCCCUCCUAAGGAGAAAACUGCGGGUUCGAGUCCCGUCCGGAACG | 0.704
GUUCCGUUGGCGUAAUGGUAACGCGUCUCCCUCCUAAGGAGAUGACUACGGGUUCCUGUCCCGUACGGAACG | 0.693
GUUCCGUUGGCGUCAUGGUAACGCGUCUCCCUCCUAAGGAGAAGACUGCGGGUUAGAGUCCCGUACGGCACG | ≤ 0.5
GUUCCGUUGGCGUAAUGGUCACGCGUCUCCCUCCUAAGGAGAAGUCUGCGGGUUCGAGUCCCGUACGGUACG | 0.773
GUUGUGUAGGCAUAAUGGUAACGCGUCUCCCUCCUAAGGAGAAGACUACGGGUUCGAGUCCCGUACGGCACG | ≤ 0.5
GUUCGGUUGGCGUAAUGGUAACGCGUCUCCCUCCUGAGGCGAAGACUGCGGGUUCGAGUCCCGUACGGAACG | 0.683
GUUGCGUUGGCGUAAUGGUACCGCGUCUCCCUCCUAAGCAGUAGACUCCGGGUUCGAGUCCCGUACGGAACG | ≤ 0.5
GUUCCGUUGGCGUAAUGGUAACGCGUCUCGCUCCUAAGGAAAAGACUGCGGGUUCGAGUCCCGUAUGGAACG | ≤ 0.5
GUUCCGUUGGAGUGAUGGUAACGCGUCUCCGUCGUAAGGAGAAGACUGCGGGUUCGAGUCCCGUACGGAACG | ≤ 0.5
GUACCGAUGGCGUAAUGGUAACGCGUCUCCCUCCUAAGGAGAAGACUGAGGGUUCGAGUCCCGUACGGAACG | 0.542
GUUCCGUUGGCGUAAUGGUAACGCGUCUCCCUCCUAAGGAGGAGACUGCGGGUUCGAGUCCCGUACGGAGCG | 0.693
GCUCCGUUGGCGUAAUGAUAACGCGUCCCCCUCCUAAGGAGCAGACUGCGGGUUCGAGUCCCGUACGGAACG | ≤ 0.5
GUUCCGUUGCCGUAAUGGUAAGGCGUCUCUCUCCUAAGGAGAAGACUGCGGGUUUGAGUCCCGUACGGAACG | ≤ 0.5
GUUCCGUAGGCGUAAUGGUAACGCGUCUCCCUCCUAAAGAGAAGACUGCGGGUACGAGUCCCGUACGGAACG | ≤ 0.5
GUUCCGUUGGCGUAAUGGUAGCGCGUCUCACUGCUAAGGAGAAGACUGCGGGUUCGAGACCCGUAUGGAACG | 0.535
GUUGCGUUGCGGUAAUGGUAACGCGUCUCCCUCCUAUGGAGAGGACUGCGGGUUCGAGUCCCGUACGGGACG | ≤ 0.5
GUUCCGUUGGGGUAAUGGUAACGCGUCUGCCUCCCAAGGAGAAGACAGCGGGUUCGAGUCCCGUACGCAACG | ≤ 0.5
GAUCCGUUGGCGUAAUGGUAACGUGUCUCCCUCCUAAGGAGCAGACUGCGGGUUCGAGUCCGGUACGGAACG | ≤ 0.5
GUUCCGCUGACGUAAUGGUAACGGGUCUCCCUCCUAAGGAGAAGACUGCGGGUUCGAGUCCAGUACGGAACG | ≤ 0.5
